Data taken from ChEMBL document CHEMBL1772990, “Biomimetic syntheses and antiproliferative activities of racemic, natural (-), and unnnatural (+) glyceollin I” (2011).

What was measured:
[1] = Antiproliferative activity against estrogen receptor-deficient human NCI-ADR-RES cells incubated with 0.003 nM of estradiol and 0.01 nM of testosterone after 48 hrs by sulforhodamine B assay in presence of 5% fetal bovine serum; assay type: functional
How it was run: (§1)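 Low-E2 condition: MCF7 and NCI-ADR-RES cells were precultured at least 4 days in RPMI with 5% FBS and no NuSerum, then seeded in it at 3500 and 6000 cpw. MCF12A cells were seeded at 1600 cpw in their maintenance medium (DMEM/F-12 with insulin, hydrocortisone, EGF, cholera toxin, 5% FBS). Agents were added in 5% FBS RPMI. After 48 h, growth was read by sulforhodamine B OD versus 0.25% DMSO controls, with GI50 from a Hill fit.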

MCF7 [2] = test: Antiproliferative activity against human MCF7 cells expressing estrogen receptor incubated with 0.06 nM of estradiol and 0.07 nM of testosterone after 48 hrs by sulforhodamine B assay in presence of fetal bovine serum and NuSerum; assay type: functional; settings: MCF7, 48 h
How it was run: (§2)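 Sulforhodamine B growth assay with 48 h agent exposure at 37 °C in 5% CO2. Seeding densities were preset to give exponential growth with final OD below 2.0. Percent growth was taken from OD versus matched vehicle-only (0.25% DMSO) controls. GI50 came from a Hill equation fit, with values averaging eight sets of duplicate wells across a concentration range.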

[3] = Antiproliferative activity against estrogen receptor-deficient human NCI-ADR-RES cells incubated with 100 nM of estradiol and 0.07 nM of testosterone after 48 hrs by sulforhodamine B assay in presence of fetal bovine serum and NuSerum; assay type: functional
How it was run: (§3)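 High-E2 condition: cells were seeded as for the intermediate-E2 tests. Agents were added in 5% FBS/5% NuSerum medium with E2 added to give 100 nM final during exposure. After 48 h at 37 °C in 5% CO2, sulforhodamine B staining gave percent of matched 0.25% DMSO vehicle-control growth. GI50 came from a Hill equation fit, averaging eight sets of duplicate wells.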

[4] = Antiproliferative activity against estrogen receptor-deficient human NCI-ADR-RES cells incubated with 0.06 nM of estradiol and 0.07 nM of testosterone after 48 hrs by sulforhodamine B assay in presence of fetal bovine serum and NuSerum; assay type: functional; how it was run: as §2
MCF7 [5] = test: Antiproliferative activity against human MCF7 cells expressing estrogen receptor incubated with 0.003 nM of estradiol and 0.01 nM of testosterone after 48 hrs by sulforhodamine B assay in presence of 5% fetal bovine serum; assay type: functional; settings: MCF7, 48 h; how it was run: as §1
MCF7 [6] = test: Antiproliferative activity against human MCF7 cells expressing estrogen receptor incubated with 100 nM of estradiol and 0.07 nM of testosterone after 48 hrs by sulforhodamine B assay in presence of fetal bovine serum and NuSerum; assay type: functional; settings: MCF7, 48 h; how it was run: as §3
MCF-12A [7] = test: Antiproliferative activity against estrogen receptor-deficient human MCF12A cells incubated with 0.003 nM of estradiol and 0.01 nM of testosterone after 48 hrs by sulforhodamine B assay in presence of 5% fetal bovine serum; assay type: functional; how it was run: as §1
MCF-12A [8] = test: Antiproliferative activity against estrogen receptor-deficient human MCF12A cells incubated with 0.06 nM of estradiol and 0.07 nM of testosterone after 48 hrs by sulforhodamine B assay in presence of fetal bovine serum and NuSerum; assay type: functional; how it was run: as §2
PC-3 = test: Antiproliferative activity against androgen receptor-deficient human PC3 cells incubated with 0.6 nM of estradiol and 0.7 nM of testosterone after 48 hrs by sulforhodamine B assay; assay type: functional; settings: PC-3, 48 h; how it was run: as §2
DU-145 = test: Antiproliferative activity against androgen receptor-deficient human DU145 cells incubated with 0.6 nM of estradiol and 0.7 nM of testosterone after 48 hrs by sulforhodamine B assay; assay type: functional; settings: DU-145, 48 h; how it was run: as §2
LNCaP = test: Antiproliferative activity against human LNCAP cells expressing androgen receptor incubated with 0.6 nM of estradiol and 0.7 nM of testosterone after 48 hrs by sulforhodamine B assay; assay type: functional; how it was run: as §2
MCF-12A [9] = test: Antiproliferative activity against estrogen receptor-deficient human MCF12A cells incubated with 100 nM of estradiol and […] of testosterone after 48 hrs by sulforhodamine B assay in presence of fetal bovine serum and NuSerum

| Compound | GI50 (MCF7 [2]) [µM] | GI50 (MCF7 [5]) [µM] | GI50 (MCF7 [6]) [µM] | GI50 (PC-3) [µM] | GI50 (DU-145) [µM] | GI50 (LNCaP) [µM] | GI50 [1] [µM] | GI50 [3] [µM] | GI50 [4] [µM] | GI50 (MCF-12A [7]) [µM] | GI50 (MCF-12A [8]) [µM] | GI50 (MCF-12A [9]) [µM] |
| --- | --- | --- | --- | --- | --- | --- | --- | --- | --- | --- | --- | --- |
| O=c1c(-c2ccc(O)cc2)coc2cc(O)cc(O)c12 [GENISTEIN] | 45.7 | 61.7 | 52.5 | 42.7 | 50.1 | 38.9 | 32.4 | 26.9 | 17 | 32.4 | 21.9 | 30.2 |
| CC1(C)C=Cc2c(ccc3c2OCC2(O)c4ccc(O)cc4OC32)O1 (racemic) | 20 | 17.4 | 18.2 | 32.4 | 29.5 | 12.9 | 41.7 | 45.7 | 37.2 | 47.9 | 45.7 | 51.3 |
| CCC(=C(c1ccc(O)cc1)c1ccc(OCCN(C)C)cc1)c1ccccc1 | 1.91 | 1.41 | 3.47 | 7.59 | 10.7 | 8.32 | 4.47 | 7.76 | 6.17 | 3.31 | 3.89 | 3.24 |
| C[C@]12CC[C@@H]3c4ccc(O)cc4C[C@@H](CCCCCCCCC[S+]([O-])CCCC(F)(F)C(F)(F)F)[C@H]3[C@@H]1CC[C@@H]2O (some centres undefined) [FULVESTRANT] | 158 | < 0.01 | 794 | > 100 | > 100 | 398 | > 100 | > 100 | > 100 | > 100 | > 100 | > 100 |
| CC1(C)C=Cc2c(ccc3c2OC[C@]2(O)c4ccc(O)cc4O[C@H]32)O1 | 24 | 22.9 | 21.4 | 47.9 | 57.5 | 27.5 | 42.7 | 30.2 | 44.7 | 38 | 38.9 | 46.8 |

Further lines, with some results ahead:

| GI50 (MCF7 [2]) [µM] | GI50 (MCF7 [5]) [µM] | GI50 (MCF7 [6]) [µM] | GI50 (PC-3) [µM] | GI50 (DU-145) [µM] | GI50 (LNCaP) [µM] | Compound | GI50 [1] [µM] | GI50 [3] [µM] | GI50 [4] [µM] | GI50 (MCF-12A [7]) [µM] | GI50 (MCF-12A [8]) [µM] | GI50 (MCF-12A [9]) [µM] |
| --- | --- | --- | --- | --- | --- | --- | --- | --- | --- | --- | --- | --- |
| 13.8 | 13.2 | 15.1 | 30.9 | 36.3 | 11.5 | CC1(C)C=Cc2c(ccc3c2OC[C@@]2(O)c4ccc(O)cc4O[C@@H]32)O1 [GLYCEOLLIN I] | 24.5 | 29.5 | 30.2 | 33.1 | 27.5 | 38 |
| 2.95 | 2.29 | 5.62 | 11 | 13.8 | 10 | CC/C(=C(\c1ccccc1)c1ccc(OCCN(C)C)cc1)c1ccccc1 [TAMOXIFEN] | 5.75 | 11.5 | 9.55 | 5.75 | 6.92 | 5.75 |
